Reference: ChEMBL document CHEMBL2176891, “Structural investigation of anti-Trypanosoma cruzi 2-iminothiazolidin-4-ones allows the identification of agents with efficacy in infected mice” (J Med Chem, 2012)
The source made the active and inactive calls. The rule behind the calls is not given here.

Columns and labels:
Trypanosoma cruzi [1] = experiment: Antitrypanosomal activity against Trypanosoma cruzi; type: functional, organism-based
Trypanosoma cruzi [2] = experiment: Antitrypanosomal activity against trypomastigotes of Trypanosoma cruzi Y infected in LLC-MK2 cells assessed as parasite motility after 24 hrs; type: functional, organism-based; conditions: LLC-MK2, 24 h
In short: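 Y strain bloodstream trypomastigotes taken from LLC-MK2 culture supernatant, 4 × 10⁵ cells/well. Five compound concentrations (DMSO), triplicate, 24 h at 37 °C, 5% CO₂. Viable parasites judged by motility in a Neubauer chamber. Inhibition calculated relative to untreated culture; IC50 by nonlinear regression.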

[3] = Cytotoxicity against BALB/c mouse splenocytes assessed as highest nontoxic concentration by measuring [3H]-thymidine incorporation after 24 hrs by beta-radiation counting; type: cell-based, Splenocyte; conditions: for MNTC at 24 h: mouse, splenocytes, read-out: Activity; for highest nontoxic concentration: Mus musculus, Splenocyte, read-out: IC50
In short: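 BALB/c splenocytes, 5 × 10⁶ cells/well in RPMI-1640 with 10% FBS. Compound in DMSO at 1.0, 10 and 100 μg/mL or more, triplicate; untreated and saponin controls. 24 h at 37 °C, 5% CO₂. 1.0 μCi ³H-thymidine added, incorporation read by β-counting as % of untreated. Highest nontoxic concentration estimated.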

Cruzipain [4] = target: T1, Cruzipain (Trypanosoma cruzi, UniProt P25779); experiment: (§1) Inhibition of Trypanosoma cruzi recombinant cruzain using Z-FR-AMC as substrate at 20 uM preincubated for 10 mins before substrate addition
T1 sequence (P25779 whole entry): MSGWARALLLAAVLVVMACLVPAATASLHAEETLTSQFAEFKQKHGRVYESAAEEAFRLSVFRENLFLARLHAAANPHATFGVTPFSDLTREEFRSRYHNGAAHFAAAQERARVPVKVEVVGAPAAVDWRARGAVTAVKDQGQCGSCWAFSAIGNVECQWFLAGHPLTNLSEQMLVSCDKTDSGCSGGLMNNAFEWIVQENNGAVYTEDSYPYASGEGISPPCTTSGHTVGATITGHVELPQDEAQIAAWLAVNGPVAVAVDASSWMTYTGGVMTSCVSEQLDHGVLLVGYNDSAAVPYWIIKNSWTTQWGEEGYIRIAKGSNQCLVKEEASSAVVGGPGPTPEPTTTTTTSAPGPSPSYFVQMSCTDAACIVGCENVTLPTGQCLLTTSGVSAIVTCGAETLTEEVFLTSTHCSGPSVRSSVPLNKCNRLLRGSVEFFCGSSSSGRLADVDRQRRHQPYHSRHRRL

[5] = target: Cruzipain (Trypanosoma cruzi) (UniProt P25779); experiment: as §1
Chain of Cruzipain (Trypanosoma cruzi) (P25779 123-467 limits assumed): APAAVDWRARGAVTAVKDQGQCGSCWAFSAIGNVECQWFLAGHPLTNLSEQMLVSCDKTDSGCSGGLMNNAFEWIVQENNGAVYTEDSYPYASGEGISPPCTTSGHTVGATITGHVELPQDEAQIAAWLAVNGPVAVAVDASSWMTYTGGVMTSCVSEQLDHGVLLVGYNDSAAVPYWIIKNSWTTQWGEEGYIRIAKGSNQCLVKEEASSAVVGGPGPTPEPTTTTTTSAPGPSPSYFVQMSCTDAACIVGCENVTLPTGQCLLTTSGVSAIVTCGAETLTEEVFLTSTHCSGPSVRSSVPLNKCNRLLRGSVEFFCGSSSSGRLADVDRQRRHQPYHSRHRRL

Procathepsin L [6] = target: T2, Procathepsin L (Homo sapiens, UniProt P07711); experiment: Inhibition of recombinant cathepsin L using ZFR-pNA as substrate preincubated for 45 mins
In short: (§2)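 Recombinant cathepsin L or S activated with 1 mM DTT in 0.1 M acetate pH 5.5. Preincubated 45 min at room temperature with compound in phosphate buffer with 0.1% BSA, 1 mM EDTA and 0.001% Tween. Z-FR-pNA added, reaction 5 min; final 30 nM enzyme and 5.0 μM substrate. Triplicate runs; IC50 from at least seven concentrations.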
Target sequence in this assay (P07711 whole entry): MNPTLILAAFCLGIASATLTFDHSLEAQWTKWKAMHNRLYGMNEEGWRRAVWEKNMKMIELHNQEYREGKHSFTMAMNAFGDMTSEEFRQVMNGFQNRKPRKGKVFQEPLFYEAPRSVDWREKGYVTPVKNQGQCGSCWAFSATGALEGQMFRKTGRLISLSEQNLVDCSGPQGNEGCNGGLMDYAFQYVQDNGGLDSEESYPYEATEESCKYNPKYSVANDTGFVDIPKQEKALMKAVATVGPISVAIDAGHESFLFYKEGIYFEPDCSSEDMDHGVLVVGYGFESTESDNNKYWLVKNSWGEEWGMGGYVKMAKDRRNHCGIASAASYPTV

[7] = Selectivity index, ratio of IC50 for concanavalin A-stimulated BALB/c mouse splenocytes to IC50 for trypomastigotes of Trypanosoma cruzi Y infected in mouse peritoneal macrophages
In short: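 Ratio of splenocyte IC50 to IC50 against intracellular parasites in Y strain-infected peritoneal macrophages (4-day assay).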

Cathepsin S = Cathepsin S (Homo sapiens, UniProt P25774); experiment: Inhibition of recombinant cathepsin S using ZFR-pNA as substrate preincubated for 45 mins; in short: as §2
Chain of Cathepsin S (P25774 whole entry): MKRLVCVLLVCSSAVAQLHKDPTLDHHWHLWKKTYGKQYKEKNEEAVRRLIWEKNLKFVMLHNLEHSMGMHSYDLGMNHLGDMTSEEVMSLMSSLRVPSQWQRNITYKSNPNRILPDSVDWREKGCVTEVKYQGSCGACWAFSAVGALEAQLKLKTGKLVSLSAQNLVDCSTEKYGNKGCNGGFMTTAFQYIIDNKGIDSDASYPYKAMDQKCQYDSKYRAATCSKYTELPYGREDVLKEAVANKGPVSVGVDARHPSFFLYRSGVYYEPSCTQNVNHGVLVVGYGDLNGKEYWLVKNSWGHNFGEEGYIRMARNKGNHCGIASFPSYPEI

[8] = Antiproliferative activity against concanavalin A-stimulated BALB/c mouse splenocytes after 72 hrs by AlamarBlue assay; type: cell-based; conditions: Splenocyte
In short: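 Splenocytes from BALB/c mice at 5 × 10⁶ cells/well in RPMI-1640 with 10% FBS, stimulated with 2.0 μg/mL concanavalin A. Compounds in DMSO, six concentrations in triplicate. Controls: con A alone, no con A, and con A plus 0.01 μg/mL cyclosporin A. 72 h at 37 °C, 5% CO₂. AlamarBlue for 1 h, fluorescence ex 530/em 590 nm. IC50 by nonlinear regression.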

Procathepsin L [9] = target: T2, Procathepsin L; experiment: Inhibition of recombinant cathepsin L using ZFR-pNA as substrate at 100 uM preincubated for 45 mins; in short: as §2
Target sequence in this assay (P07711 114-333 limits assumed): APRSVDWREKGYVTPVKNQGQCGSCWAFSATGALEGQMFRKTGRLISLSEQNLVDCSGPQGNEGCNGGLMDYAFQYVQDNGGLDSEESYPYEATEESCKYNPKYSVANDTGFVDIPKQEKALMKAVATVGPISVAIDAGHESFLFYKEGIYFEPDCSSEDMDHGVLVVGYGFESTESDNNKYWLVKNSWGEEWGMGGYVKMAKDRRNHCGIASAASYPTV

Trypanosoma cruzi [10] = experiment: Antitrypanosomal activity against epimastigotes of Trypanosoma cruzi Y in axenic culture assessed as parasite motility after 11 days; conditions: 264 h
Trypanosoma cruzi [11] = experiment: Antitrypanosomal activity against trypomastigotes of Trypanosoma cruzi Y infected in mouse peritoneal macrophages assessed as reduction of intracellular parasite level after 4 days; type: functional, organism-based; conditions: 96 h
In short: (§3)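 Peritoneal exudate macrophages, 2 × 10⁵/well on coverslips, infected with Y strain trypomastigotes at 10 parasites per macrophage for 2 h, then washed. Compound in DMSO added for 6 h, medium replaced, culture continued 4 days. After methanol fixation and Giemsa staining, 100 cells per slide counted for % infected macrophages and amastigotes per cell. IC50 based on % infected cells versus untreated.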

Mus musculus [12] = experiment: Toxicity in BALB/c mouse assessed as reduction in body weight at 250 umol/kg, po qd for 5 days; type: organism-based; conditions: in vivo, 120 h
Mus musculus [13] = experiment: Toxicity in BALB/c mouse assessed as mortality at 250 umol/kg, po qd for 5 days; type: organism-based; conditions: in vivo, 120 h
In short: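 Female BALB/c mice, 6–8 weeks old, were infected i.p. with 10⁴ Y strain bloodstream trypomastigotes in saline and randomly grouped, six per group. From day 5 postinfection, drug was given orally by gavage at 250 μmol/kg once daily for five consecutive days. Blood parasites were counted by hemocytometer, and survival was followed for one month. Untreated and benznidazole-treated infected mice served as controls.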

Cruzipain [14] = target: T1, Cruzipain; experiment: Inhibition of Trypanosoma cruzi recombinant cruzain using Z-FR-AMC as substrate preincubated for 10 mins before substrate addition; conditions: read-out: IC50
In short: (§4)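 Recombinant cruzain preincubated 10 min at room temperature with compound (DMSO) in phosphate buffer containing EDTA, 100 mM NaCl and DTT. Z-FR-AMC then added; final 0.5 nM enzyme and 2 μM substrate. Fluorescence read at 1, 5 and 10 min; % inhibition versus no-inhibitor control. Single-point values are triplicate means; IC50 by nonlinear regression from multiple concentrations. Some runs used 0.01% Triton X-100.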

Trypanosoma cruzi [15] = experiment: Antitrypanosomal activity against trypomastigotes of Trypanosoma cruzi Y infected in mouse peritoneal macrophages assessed as reduction of intracellular parasite level at 10 uM after 4 days; type: functional, organism-based; in short: as §3
Trypanosoma cruzi [16] = experiment: Induction of ultrastructural alteration of trypomastigotes of Trypanosoma cruzi Y at 3.9 uM by scanning electron microscopy; type: functional, organism-based
In short: (§5)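 Y strain bloodstream trypomastigotes and infected macrophages exposed to 3.9 μM compound, then examined by transmission and scanning electron microscopy.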

Trypanosoma cruzi [17] = experiment: Antitrypanosomal activity against epimastigotes of Trypanosoma cruzi Y assessed as reduction of proteolytic activity using gelatin as substrate after 48 hrs by zymography assays
Trypanosoma cruzi [18] = experiment: Antitrypanosomal activity against trypomastigotes of Trypanosoma cruzi Y infected in BALB/c mouse assessed as reduction of blood parasite level at 250 umol/kg, po qd for 5 days; type: functional; set-up: scale not given: the % may be the effect or the level left
In short: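 Female BALB/c mice, 6–8 weeks old, infected ip with 10⁴ Y strain bloodstream trypomastigotes in saline; six mice per group. From day 5 postinfection, 250 μmol/kg given orally by gavage once daily for 5 days. Fresh-blood parasitemia counted in a hemocytometer. Reduction = (vehicle − treated)/vehicle × 100, using day 5 of treatment; two independent experiments.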

[19] = target: Cruzipain (Trypanosoma cruzi) (UniProt P25779); experiment: Inhibition of Trypanosoma cruzi recombinant cruzain using Z-FR-AMC as substrate at 20 uM preincubated for 10 mins before substrate addition in presence of 0.01% of Triton X-100; in short: as §4
Trypanosoma cruzi [20] = experiment: Induction of ultrastructural alteration of trypomastigotes of Trypanosoma cruzi Y at 3.9 uM by transmission electron microscopy; type: functional, organism-based; in short: as §5
Trypanosoma cruzi [21] = experiment: Inhibition of trypomastigotes of Trypanosoma cruzi Y invasion to mouse peritoneal macrophages at 50 uM […]; type: functional, organism-based

| inhibition [5] | SMILES | IC50 (Trypanosoma cruzi [2]) | MNTC at 24 h [3] | IC50 (Procathepsin L [6]) | Ratio IC50 [7] | IC50 (Cathepsin S) | IC50 [8] | inhibition (Procathepsin L [9]) | IC50 (Trypanosoma cruzi [10]) | IC50 (Trypanosoma cruzi [11]) | highest nontoxic concentration [3] | Activity (Trypanosoma cruzi [15]) | Activity (Trypanosoma cruzi [18]) | other results |
| --- | --- | --- | --- | --- | --- | --- | --- | --- | --- | --- | --- | --- | --- | --- |
| – | Cc1ccc(SC/C=N/N=C2\NC(=O)C(C)S2)cc1 (configuration not stated) | – | – | – | – | – | – | – | – | – | – | – | – | IC50 (Trypanosoma cruzi [1]): 80.4 µM |
| inactive | C/C(COc1ccccc1)=N\Nc1nc(-c2ccccc2)cs1 | 19.6 µM | 50 µg/mL | – | – | – | – | – | – | – | – | – | – | IC50 (Cruzipain [4]): > 20 µM |
| 0% | C/C(COc1ccccc1)=N\N=C1/NC(=O)CS1 | 19 µM | > 100 µg/mL | > 100 µM | 10 | > 100 µM | 98 µM | 1% | 23.2 µM | 19.5 µM | > 200 µM | – | – | – |
| – | O=C(Cn1ccnc1[N+](=O)[O-])NCc1ccccc1 [BENZNIDAZOLE] | 6.2 µM | – | – | – | – | – | – | 6.6 µM | 13.9 µM | – | Active | >99% | – |

| SMILES | inhibition [5] | IC50 (Trypanosoma cruzi [2]) | MNTC at 24 h [3] | IC50 (Procathepsin L [6]) | Ratio IC50 [7] | IC50 (Cathepsin S) | IC50 [8] | inhibition (Procathepsin L [9]) | IC50 (Trypanosoma cruzi [10]) | IC50 (Trypanosoma cruzi [11]) | highest nontoxic concentration [3] | Activity (Trypanosoma cruzi [15]) | Activity (Trypanosoma cruzi [18]) | other results |
| --- | --- | --- | --- | --- | --- | --- | --- | --- | --- | --- | --- | --- | --- | --- |
| C/C(COc1ccccc1)=N\N=C1\SC(C(C)C)C(=O)N1c1ccccc1 (racemic) | 78% | 6.1 µM | > 100 µg/mL | > 100 µM | 25 | > 100 µM | > 262 µM | 10% | 4.9 µM | 10.1 µM | > 262 µM | Active | 89.6% | Activity (Mus musculus [12]): Non-toxic; Activity (Mus musculus [13]): Non-toxic; IC50 (Cruzipain [14]): 6.6 µM; Activity (Trypanosoma cruzi [16]): Active; Activity (Trypanosoma cruzi [17]): Dose-dependent effect; inhibition [19]: 81%; Activity (Trypanosoma cruzi [20]): Active; inhibition (Trypanosoma cruzi [21]): Active |
